In the library only some 2.6% were active in any assay of this set; here they are far more common.
SIRT5 block: SIRT5 desuccinylase inhibitors, primary screen, biochemical, fluorescence imaging, single point, set 5; AID 652115, 2013; Purified SirT5, succinyl-peptide AMC, trypsin-coupled fluorescence; inhibition, % at 15 µM; NAD-dependent protein deacylase sirtuin-5, mitochondrial (Homo sapiens), Q9NXA8; 330,000 tested, 1.1% active; in the data active = inhibition above about 15%
FGF22 binding: binders of human FGF22 protein, primary screen, FGF22 synaptogenesis inhibitor project, biophysical, thermal shift, single point | 340,000 tested, 1.5% active | activity (Tm shift, normalised), % at 9.99 µM | recombinant FGF22 thermal shift, SYPRO orange fluorescence; percent of sucrose octasulfate shift, DMSO zero;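 active = mean Tm shift, scaled 0 neutral to 100 positive control, at about 1.3% or above, every replicate too, limit read from the data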
NSD2 HMT inh: NSD2 histone methyltransferase inhibitors, primary screen, biochemical, AlphaScreen, single concentration, set 2; AID 743445, 2014; inhibition, % at 12.5 µM; Histone-lysine N-methyltransferase NSD2 (Homo sapiens), O96028; 310,000 tested, 0.54% active; NSD2 peptide methylation, 120 min; in the data active = inhibition above about 50%
UCH37 DUB inh: inhibitors of human UCH37 deubiquitinase, primary screen, biochemical, Ub-AMC cleavage, fluorescence. purified proteasome/UCH37. inhibition, % (test concentration not listed). Ubiquitin carboxyl-terminal hydrolase isozyme L5 (Homo sapiens), Q9Y5K5. 330,000 tested, 0.33% active. AID 588478, 2011;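 active = mean inhibition over replicate wells above about 20%, limit read from the data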;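 also: 0% = compound-free wells with enzyme and 100% = wells lacking proteasome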
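Material: Human UCH37 enzyme supplied as purified proteasome complex | Schedule: 30 min compound-proteasome preincubation then 25 min substrate reaction, room temperature | Detection: AMC fluorescence from Ub-AMC cleavage, excitation 355 nm, emission 460 nm | Benchmarks: Wells without proteasome as full block, compound-free enzyme plus substrate as uninhibited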
Casp6 inh: human caspase-6 inhibitors, primary screen, biochemical, VEID-R110 fluorescence, single point, set 2; inhibition, % at 12.5 µM; P55212; 350,000 tested, 0.53% active; purified caspase-6, Z-VEID-R110 cleavage fluorescence; AID 686996, 2013;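 active = mean inhibition across replicates at least about 35%, with every replicate also reaching that limit, limit read from the data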;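 also: 0% = median of neutral control wells and 100% = no fluorescence left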
The depositor's hits bear a star.

`CC(CN1CCCCC1)C(=O)NNC(=O)C12CC3CC(CC(C3)C1)C2` (configuration not stated) gave SIRT5 block 9, FGF22 binding 0, NSD2 HMT inh -3, UCH37 DUB inh 0 and Casp6 inh 43*.
`C[C@@H]1CN([C@@H](C)CO)C(=O)Cc2cc(NC(=O)CCCN(C)C)ccc2O[C@H]1CN(C)Cc1ccc(-c2ccccc2)cc1` gave SIRT5 block -8, FGF22 binding 0 and Casp6 inh 4.
`CCNC(=O)CCSc1nnc(-c2ccncc2)o1` gave SIRT5 block 20*, FGF22 binding 0, NSD2 HMT inh -4, UCH37 DUB inh 1 and Casp6 inh 2.
`C[C@@H]1CN([C@@H](C)CO)C(=O)c2cc(NS(=O)(=O)c3cccs3)ccc2O[C@@H]1CN(C)Cc1ccc(Cl)c(Cl)c1` gave SIRT5 block 18*, FGF22 binding -1 and Casp6 inh 2.
`CC(=O)c1ccc(OCC(C)C)c(CC(C(N)=O)C(N)=O)c1` gave SIRT5 block 8, FGF22 binding 0, NSD2 HMT inh 1, UCH37 DUB inh 3 and Casp6 inh 4.
C[C@@H]1CN([C@@H](C)CO)C(=O)Cc2cc(NC(=O)Nc3ccc(F)cc3)ccc2O[C@@H]1CN(C)S(C)(=O)=O was read as SIRT5 block -1, FGF22 binding -1 and Casp6 inh 1.
Screening CCCNC(=O)Nc1ccc2c(c1)OC[C@@H](C)N(CCC)C[C@@H](C)[C@@H](OC)CN(C)C2=O returned SIRT5 block 1, FGF22 binding 0 and Casp6 inh 1.
For CC1(C)CN(c2ccccc2)N(C(=O)c2ccc(F)cc2)C1=O the results were SIRT5 block 24*, FGF22 binding 0, NSD2 HMT inh 3, UCH37 DUB inh 5 and Casp6 inh 1.
Screening COc1cc(N)c2ncccc2c1OC returned SIRT5 block -1, FGF22 binding 0, NSD2 HMT inh 14, UCH37 DUB inh 4 and Casp6 inh 9.
`C[C@@H]1CN([C@H](C)CO)C(=O)c2cc(NS(=O)(=O)c3ccccc3)ccc2O[C@@H]1CN(C)Cc1ccc(-c2ccccc2)cc1` gave SIRT5 block 15*, FGF22 binding 0 and Casp6 inh -1.
Cc1ccc(S(=O)(=O)Nc2ccc3c(c2)C(=O)N([C@@H](C)CO)C[C@@H](C)[C@@H](CN(C)S(=O)(=O)c2cccs2)OCCCC[C@@H](C)O3)cc1 was read as SIRT5 block 5, FGF22 binding 0 and Casp6 inh 0.
Screening COc1cc(NC(=O)c2cccnc2)c(Cl)cc1NC(=O)c1ccccc1 returned SIRT5 block -1, FGF22 binding 0, NSD2 HMT inh -1, UCH37 DUB inh 1 and Casp6 inh 64*.
`Cn1cnc(S(=O)(=O)Nc2ccccc2N2CCOCC2)c1` gave SIRT5 block 15*, FGF22 binding 0, NSD2 HMT inh 0, UCH37 DUB inh 3 and Casp6 inh -2.
`NC(=S)NN=Cc1cccc(C=NNC(N)=S)c1` gave UCH37 DUB inh 5.
`CCOc1ccccc1CNC(CC)CO` (configuration not stated) gave SIRT5 block -3, FGF22 binding 43*, NSD2 HMT inh 1, UCH37 DUB inh 4 and Casp6 inh -2.
Screening Cc1ccc(-n2cc(CN3CCN(Cc4nccn4C)CC3)c(-c3ccc(F)cc3)n2)cc1 returned SIRT5 block 112*, FGF22 binding 0, NSD2 HMT inh 1, UCH37 DUB inh 3 and Casp6 inh -23.
`C[C@@H]1CN([C@@H](C)CO)C(=O)c2cccc(NC(=O)c3ccc(-c4nccs4)cc3)c2O[C@@H]1CN(C)C(=O)Nc1ccc(C(F)(F)F)cc1` gave SIRT5 block 7, FGF22 binding 1.4* and Casp6 inh -1.
Cc1ccc(OCCCNCCO)c(Br)c1 was read as NSD2 HMT inh 20 and UCH37 DUB inh 2.
C[C@@H]1CN([C@@H](C)CO)C(=O)c2cc(NS(=O)(=O)c3ccccc3)ccc2O[C@@H](C)CCCCO[C@H]1CN(C)Cc1ccc(C(F)(F)F)cc1 was read as SIRT5 block 18* and Casp6 inh 1.
`COC(=O)[C@@]1(CCC(=O)OC(C)(C)C)N=C(c2ccc(OCCCO)cc2)O[C@H]1c1ccccc1CN=[N+]=[N-]` gave SIRT5 block 10, FGF22 binding -1 and Casp6 inh 1.
For Cc1ccc(S(=O)(=O)Nc2ccc3c(c2)CC(=O)N([C@H](C)CO)C[C@H](C)[C@@H](CN(C)CC2CC2)O3)cc1 the results were SIRT5 block -1, FGF22 binding 0 and Casp6 inh -1.
Screening O=C(O)c1ccc(NN=Cc2cn(Cc3ccccc3F)c3ccccc23)cc1 returned UCH37 DUB inh -67.
C[C@H]1CN([C@@H](C)CO)C(=O)Cc2cc(NC(=O)C3CCCCC3)ccc2O[C@@H]1CN(C)Cc1ccncc1 was read as FGF22 binding 0 and Casp6 inh 0.
`O=C(O)CCCNC(=O)/C=C/c1ccco1` gave SIRT5 block 0, FGF22 binding 44*, NSD2 HMT inh 24, UCH37 DUB inh 0 and Casp6 inh 60*.
For O=S(=O)(CCc1ccncc1)c1ccc(Cl)cc1 the results were SIRT5 block 27*, FGF22 binding -1, NSD2 HMT inh 7, UCH37 DUB inh 4 and Casp6 inh -4.
Screening O=C(CCC(=O)Nc1ccc(Br)cc1)NN=Cc1ccc(O)cc1 returned UCH37 DUB inh 2.
For O=C(NCCc1ccccc1)c1cccc2c(-c3ccc(F)c(F)c3)coc12 the results were SIRT5 block 7, FGF22 binding 0, NSD2 HMT inh 0 and Casp6 inh 45*.
For CC(C)(C)c1ccc2c(c1)OC(C(=O)NN=Cc1ccncc1)CO2 (configuration not stated) the results were UCH37 DUB inh 1.
`COC(=O)CN1C(=O)N/C(=C/c2ccc(OC)cc2)C1=O` gave SIRT5 block 0, FGF22 binding 43*, NSD2 HMT inh -3, UCH37 DUB inh 3 and Casp6 inh 1.
CCCNC(=O)C[C@H]1CC[C@@H]2[C@@H](COc3ccc(NC(=O)c4ccc(OC)cc4)cc3C(=O)N2C)O1 was read as FGF22 binding 0.
For C[C@@H]1CN([C@H](C)CO)C(=O)Cc2cc(NC(=O)C3CC3)ccc2O[C@@H]1CN(C)Cc1ccccc1 the results were SIRT5 block 99*, FGF22 binding 0 and Casp6 inh -1.
